Active and inactive are the calls of the source. The calls are words filed in the database; no cut-off is given here.
Experiments:
Giardia duodenalis = assay: Inhibition of Giardia lamblia recombinant nitroreductase 1 (EAA43030.1) expressed in Escherichia coli at 5 uM
How it was run: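 Six-His-tagged recombinant enzyme expressed in E. coli (1 mM IPTG, 3.5 h) and Ni-column purified. Photometric NADH-oxidation assay in 50 mM Tris-Cl pH 7.0 with 25 μM dinitrotoluene substrate, 0.15 mM NADH final, and inhibitors at 5 μM against a DMSO control. After 5 min preincubation, A340 was read over 0–20 min. Activity came from the linear slope as μkat/g protein; triplicate, mean ± SE.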

Giardia intestinalis [1] = assay: Growth inhibition of Giardia lamblia; format: functional, organism-based; conditions: Giardia duodenalis
Giardia intestinalis [2] = assay: Reduction of GDH expression level in Giardia lamblia trophozoites at 25 uM after 3 hrs by RT-PCR assay; format: functional, organism-based; conditions: Giardia duodenalis
How it was run: (§1)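 G. lamblia WB clone C6 trophozoites grown anaerobically in modified TYI-S-33 to near confluence, exposed to compound at 25 μM (DMSO control) for 3 h, then harvested. RNA extracted with DNase I digestion; transcript levels of GlNR1, GlGDH1 and GlACT1 quantified by real-time RT-PCR.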

[3] = Inhibition of Giardia lamblia recombinant nitroreductase 1 (EAA43030.1) expressed in Escherichia coli; parameters: species or system Giardia duodenalis
How it was run: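 His6-tagged recombinant GlNR1 from IPTG-induced E. coli, Ni-column purified. Photometric NADH oxidation assay in 50 mM Tris-Cl pH 7.0 with dinitrotoluene substrate, 0.15 mM NADH final, 5 min preincubation, A340 read over 0–20 min.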

Giardia intestinalis [4] = assay: Reduction of nitroreductase 1 expression level in Giardia lamblia trophozoites at 25 uM after 3 hrs by RT-PCR assay; format: functional, organism-based; conditions: Giardia duodenalis; how it was run: as §1
Giardia intestinalis [5] = assay: Reduction of ACT1 expression level in Giardia lamblia trophozoites at 25 uM after 3 hrs by RT-PCR assay; format: functional, organism-based; conditions: Giardia duodenalis; how it was run: as §1

In the case of `Cc1ncc([N+](=O)[O-])n1CCO`, the Activity (Giardia duodenalis) is reported as “inactive”.

With `O=C(Nc1ncc([N+](=O)[O-])s1)c1ccccc1O` the Activity (Giardia intestinalis [1]) was “Active” and the inhibition (Giardia duodenalis) was greater than 75%.

In the case of `COc1cccc(C(=O)Nc2ncc([N+](=O)[O-])s2)c1O`, the Activity (Giardia intestinalis [1]) is reported as “Active” and the inhibition (Giardia duodenalis) is reported as greater than 75%.

In the case of `CC(=O)Oc1ccccc1C(=O)Nc1ncc([N+](=O)[O-])s1` [NITAZOXANIDE], the Activity (Giardia intestinalis [1]) is reported as “Active”, the Activity (Giardia intestinalis [2]) is reported as “Active” and the Ki [3] is reported as 300 nM. For the same compound, the inhibition (Giardia duodenalis) was greater than 75%, the Activity (Giardia intestinalis [4]) was “Active” and the Activity (Giardia intestinalis [5]) was “Active”.

For `CC(=O)Oc1c(C)cccc1C(=O)Nc1ncc([N+](=O)[O-])s1`, the Activity (Giardia intestinalis [1]) was “Active” and the inhibition (Giardia duodenalis) was greater than 75%.
